From ChEMBL document CHEMBL4219240, “Syntheses and structure-activity relationships on antibacterial and anti-ulcerative colitis properties of quaternary 13-substituted palmatines and 8-oxo-13-substituted dihydropalmatines” (Bioorg Med Chem, 2018) come the findings set out here.

Activity calls are given as the source filed them. The rule behind the calls is not given here.

Data set [1] concerns Mus musculus. Nature of the data set: Antiulcerogenic activity in DSS-induced acute ulcerative colitis C57BL/6J mouse model assessed as disappearance of inflammatory edema at 500 mg/kg, po qd administered for 7 days by microscopic analysis. In kind it is functional, organism-based. The procedure, abridged:
(§1)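 Colitis induced by DSS in C57BL/6J mice. Agents given orally each day: test agents at 150 mg/kg as a suspension in 0.5% CMC-Na; sulfasalazine at 500 mg/kg. At study end, colon tissue was H&E stained and examined by light microscopy at ×100 for mucosal structure, epithelial cell arrangement, crypt damage, inflammatory infiltration and ulceration.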

Data set [2] relates to Mus musculus. Nature of the data set: Inhibition of DSS-induced acute ulcerative colitis C57BL/6J mouse model at 500 mg/kg, po qd administered for 7 days relative to control. In kind it is functional. The following applies: 168 h.
Data set [3] deals with Mus musculus. Nature of the data set: Antiulcerogenic activity in DSS-induced acute ulcerative colitis C57BL/6J mouse model assessed as decrease in body weight at 500 mg/kg, po qd administered for 7 days (reference value: 23.96%). Further details: scale not given: the % may be the effect or the level left. In kind it is functional.
For data set [4], the system named is Mus musculus. Nature of the data set: Antiulcerogenic activity in DSS-induced acute ulcerative colitis C57BL/6J mouse model assessed as colon contracture at 500 mg/kg, po qd administered for 7 days (reference value: 41.87%). The class given is functional.
Data set [5] has as its system Mus musculus. Nature of the data set: Antiulcerogenic activity in DSS-induced acute ulcerative colitis C57BL/6J mouse model assessed as colon macroscopic damage index at 500 mg/kg, po qd administered for 7 days (reference value: 4.13 +/- 0.78). The class given is functional.
In data set [6] the test system is Mus musculus. Nature of the data set: Antiulcerogenic activity in DSS-induced acute ulcerative colitis C57BL/6J mouse model assessed as colon contracture at 150 mg/kg, po qd administered for 7 days (reference value: 41.87%). The class given is functional.
Data set [7] can be described thus: Cytotoxicity against rat IEC-6 cells assessed as cell survival at 10 uM after 72 hrs by MTT assay relative to control. In kind it is cell-based. The following applies: read-out: Survival. The essentials:
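IEC-6 intestinal epithelial cells were exposed to each compound at a fixed 10 µM for 72 h alongside an untreated blank control. Viability was read by MTT reduction and expressed as survival rate (SR). Compounds with SR between 70% and 100% were classed as noncytotoxic or hypocytotoxic.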

The test system of data set [8] is Mus musculus. The data set is described as follows: Inhibition of DSS-induced acute ulcerative colitis C57BL/6J mouse model at 150 mg/kg, po qd administered for 7 days relative to control. The following applies: 168 h. In kind it is functional.
In data set [9] the test system is Mus musculus. The data set is described as follows: Antiulcerogenic activity in DSS-induced acute ulcerative colitis C57BL/6J mouse model assessed as decrease in body weight at 150 mg/kg, po qd administered for 7 days (reference value: 23.96%). In kind it is functional. Set-up: scale not given: the % may be the effect or the level left.
The test system of a further data set is IEC-6. Nature of the data set: Induction of XBP1 promoter DNA activation in rat IEC-6 cells at 10 uM after 48 hrs by dual luciferase reporter gene assay relative to control. The class given is cell-based.
For another data set, the system named is Staphylococcus aureus. The data set is described as follows: Antibacterial activity against clinical isolate of Staphylococcus aureus after 24 hrs by twofold microdilution broth method. The class given is functional. The essentials:
(§2)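 Clinical isolates grown in Mueller-Hinton broth at 37 °C; inoculum diluted in MHB to 10^6 CFU. Compounds from 20,000 µg/ml DMSO stocks, twofold serial dilution across ten wells, with medium-only and organism-only controls. Incubated 24 h in ambient air. MIC taken as the lowest concentration with no visible growth by eye. Three replicates.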

Data set [10] relates to Mus musculus. Nature of the data set: Antiulcerogenic activity in DSS-induced acute ulcerative colitis C57BL/6J mouse model assessed as regular arrangement of IEC cells at 150 mg/kg, po qd administered for 7 days by microscopic analysis. The class given is functional, organism-based. The essentials: as §1
The subject of data set [11] is Mus musculus. The data set is described as follows: Antiulcerogenic activity in DSS-induced acute ulcerative colitis C57BL/6J mouse model assessed as recovery of polar arrangement of IEC cells at 150 mg/kg, po qd administered for 7 days by microscopic analysis. The class given is functional, organism-based. The essentials:
as §1

Data set [12] in a line: Induction of XBP1 promoter DNA activation in rat IEC-6 cells after 48 hrs by dual luciferase reporter gene assay. In kind it is cell-based. The following applies: IEC-6, 48 h.
A further data set deals with Candida albicans. Nature of the data set: Antifungal activity against Candida albicans CMCC (F) 98001 after 24 hrs by twofold microdilution broth method. In kind it is functional. The following applies: CMCC (F) 98001, 24 h. The procedure, abridged: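 Strain CMCC(F) 98001 grown in Sabouraud dextrose broth at 25 °C; inoculum diluted in SDB to 10^6 CFU. Compounds from 20,000 µg/ml DMSO stocks, twofold serial dilution across ten wells, with medium-only and organism-only controls. Incubated 24 h. MIC read by eye as the lowest concentration with no visible growth. Three replicates.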

In data set [13] the test system is Mus musculus. Nature of the data set: Antiulcerogenic activity in DSS-induced acute ulcerative colitis C57BL/6J mouse model assessed as colon macroscopic damage index at 150 mg/kg, po qd administered for 7 days (reference value: 4.13 +/- 0.78). The class given is functional.
A further data set concerns Escherichia coli. Nature of the data set: Antibacterial activity against clinical isolate of Escherichia coli after 24 hrs by twofold microdilution broth method. In kind it is functional. The essentials: as §2

For `O=C(O)c1cc(/N=N/c2ccc(S(=O)(=O)Nc3ccccn3)cc2)ccc1O` [SULFASALAZINE], in the data set on Mus musculus [1], the result was Active. In the data set on Mus musculus [2], this molecule registered an inhibition in vivo at 500 mg/kg of 55.2%. The Activity in the data set with Mus musculus [3] is listed as 6.01%; with Mus musculus [4], 28.22%. Besides, in the data set with Mus musculus [5], the Activity_index turned out to be 3.13.

`COc1cc2c(cc1OC)-c1c(C=O)c3ccc(OC)c(OC)c3c(=O)n1CC2`: the results for the Activity with Mus musculus [6] and in the data set with Mus musculus [9] were 29.24% and 5.92%, respectively. In addition, the viability at 72 h, 10 µM in data set [7] was 70 to 100%. Further, testing at 150 mg/kg in the data set with Mus musculus [8] gave an inhibition in vivo of 63.2%. The same molecule showed a fold change (FC) in the data set with IEC-6 of 1.41. The MIC against Staphylococcus aureus, against Candida albicans and with Escherichia coli was over 250 µg/mL each time. In addition, the result with Mus musculus [10] and with Mus musculus [11] was Active. For the same molecule, the EC50 in [12] turned out to be 135 nM. Moreover, in the data set on Mus musculus [13], the Activity_index was determined as 2.25.
